DAT uptake mod: modulates human dopamine transporter uptake under cocaine; Q01959; LLC-PK1 hDAT cells, [14C]-dopamine uptake with cocaine IC80; actives deviate in either direction; B-score at 10 µM; hit rate 1.3% among 110,000; AID 449768;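 active = Z score or B-score, a plate-position-corrected score, falls beyond the plate's 99.7% confidence bounds, in either direction; inactive = both scores lie inside the 99.7% bounds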;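 also: scored against the spread of the other compound wells on the same plate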
WNV NS2B-NS3 inh: blocks West Nile virus NS2B-NS3 protease activity; P06935; WNV NS2B-NS3 protease, fluorogenic substrate Ex360/Em465; hits give low values; z-score (test concentration not listed); hit rate 0.18% among 65,000; in the data active = z-score below about -3
Target sequence (P06935 1371-1501 limits assumed): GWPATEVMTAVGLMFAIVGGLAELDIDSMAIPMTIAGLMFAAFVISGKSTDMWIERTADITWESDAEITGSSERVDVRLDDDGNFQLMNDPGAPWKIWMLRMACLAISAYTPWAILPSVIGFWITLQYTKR
Target sequence (P06935 1502-1679 limits assumed): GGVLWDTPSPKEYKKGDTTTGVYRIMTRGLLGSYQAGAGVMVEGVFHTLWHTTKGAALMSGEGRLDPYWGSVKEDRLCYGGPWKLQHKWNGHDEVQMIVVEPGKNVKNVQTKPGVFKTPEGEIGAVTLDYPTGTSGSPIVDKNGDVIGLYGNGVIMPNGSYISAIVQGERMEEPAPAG
AP ELISA ortho: alternative pathway complement inhibition, orthogonal assay; Human serum alternative complement pathway, LPS-coated ELISA, C3 deposition; tested in compound mixtures; inhibition, % at 5 µM; hit rate 0.08% among 62,000; AID 1235;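 active = inhibition above 30% in each of the two pooled mixtures holding the compound, so the lower value exceeds 30%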;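 also: 0% = serum in Mg-EGTA without compound and 100% = EDTA serum blank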
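Test system: human serum alternative complement pathway, C3 deposition on LPS-coated wells; also added: Plate-bound LPS; doses: 5 µM per compound in ten-compound mixtures; schedule: 1 h at 37 °C; detection: Anti-C3 ELISA, OD 450 nm; evaluation: percent inhibition of C3 deposition onto LPS; repeats: two pool placements per compound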
D1 allo mod: allosteric modulators of human D1 dopamine receptor | P21728 | HEK293 D1, CRE-luciferase, dopamine EC30 potentiation; actives deviate in either direction | B-score at 10 µM | hit rate 5.9% among 58,000 | AID 641;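 active = luminescence count or its row- and column-corrected plate score outside the 99.7% band of the plate's sample wells, on either side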
* hit, by the source's call; nt = no result given; ! = a repeat was not active. Shown is part of a subset that was picked to be rich in hits.

SMILES	DAT uptake mod	WNV NS2B-NS3 inh	AP ELISA ortho	D1 allo mod
CCC1CC2CC(NC(C)=O)C1C2 (stereo unspecified)	0.333	nt	nt	nt
COc1ccc(-n2nnnc2SCC(=O)Nc2cccc(C)n2)cc1OC	0.0203	0.36	-0.7	3.11
O=C(O)C1CC=CCC1C(=O)Nc1ccc(S(=O)(=O)N2CCCc3ccccc32)cc1 (stereo unspecified)	1.34*	-0.39	0.3	-0.539
Cn1nc(C(=O)Nc2c(-c3ccccc3)nc3sccn23)c2ccccc2c1=O	-0.168	0.34	4.2	0.422
O=C(CN1C(=O)c2ccccc2S1(=O)=O)NCc1ccc2c(c1)OCO2	-0.838	nt	nt	nt
CN1CCN(S(=O)(=O)c2ccc(-c3ccc(Cl)cc3)cc2)CC1	0.542	-0.05	4.8	-4.9*
Cc1ccc(-c2cc(C(=O)N/N=C\c3cnn(C)c3C)c3ccccc3n2)cc1C	-0.328	nt	nt	nt
CCC(C(=O)NCc1ccc(F)cc1)N(Cc1ccco1)C(=O)c1snc(C(N)=O)c1N (stereo unspecified)	4.26*	-0.9	5.8	0.0219
CCNc1nc(OC)nc(Oc2ccc(C(=O)OC)cc2)n1	1.64	nt	nt	nt
COc1ccc(CCNC(=O)CSc2nc(C)nc3c2c(=O)n(C)c(=O)n3C)cc1OC	0.842	-1.86	6.5	0.909
CCC(C)n1c(C)nc2c(c1=O)c1nc3ccccc3nc1n2-c1ccc2c(c1)OCCO2 (stereo unspecified)	nt	0.88	-16.6	-5.27*
Cc1cc(C)c(-c2cc(NC(=O)CSc3n[nH]c(N)n3)n(-c3ccccc3)n2)cc1C	3.29*	nt	nt	nt
CCCCn1c2nc3ccccc3nc2c2c(=N)oc(C)nc21	nt	0.46	2.5	6.58*
COc1cccc(NC(=O)CN2CCN(c3ccc(F)cc3)CC2)c1	-2.46*	-0.56	-0.3	0.607
CCNc1nc(NC(C)C)nc(OCCNS(=O)(=O)c2cc(C)ccc2C)n1	0.984	0.27	31.9*	2.48
Cc1cccc(S(=O)(=O)c2c(N)n(/N=C/c3cccnc3)c3nc4ccccc4nc23)c1	3.21*	-0.59	-3.2	0.761
NC(=O)C1CCN(C(=O)OCc2ccccc2)CC1	0.014	nt	nt	nt
CCn1c(=O)cc(SCC(=O)NCCCN2CCN(c3ccc(F)cc3)CC2)c2ccccc21	1.05	1.11	-1.2	-3.66*
Cc1ccccc1-n1c(SCc2c(C)noc2C)nnc1-c1c[nH]c2ccccc12	-1.15	-0.04	11.8	-6.25*
COc1ccc(Br)cc1/C=c1\sc2nc(-c3ccco3)nn2c1=O	0.184	-3.01*	26.5	-0.405
Cc1ccccc1Nc1ncnc2c1cnn2-c1ccccc1	3.11*	-0.1	24.3	-1.5
COC(=O)Cc1cc(=O)[nH]c(/N=C(\N)Nc2ccc(C)cc2C)n1	-0.583	-0.87	3.0	-5.21*
Cc1cc(OCC[N+]2(C)CCCCC2)nc2ccccc12	-1.17	nt	nt	nt
COc1ccc(-n2nnnc2SCc2nc3ccccc3s2)cc1	4.1*	nt	nt	nt
NNc1ncnc2c1cnn2-c1ccccc1	-1.28	nt	nt	nt
SMILES	DAT uptake mod	WNV NS2B-NS3 inh	AP ELISA ortho	D1 allo mod
CCCN(CCC)C(=O)CC(c1ccccc1)c1cc(C)ccc1O (stereo unspecified)	2.52*	nt	nt	nt
COC(=O)C1=C(C(=O)OC)[C@@H]2N(C)c3ccc(OC)cc3[C@@]23C[C@@H](C(=O)OC)N(C(=O)c2cc(C)oc2C)C3=N1	0.0521	nt	nt	nt
CCNc1nc(NC(C)C)nc(OCCOC(=O)Nc2ccccc2)n1	3.64*	nt	nt	nt
Cn1c(N2CCN(C(=O)Nc3ccc(C(F)(F)F)cc3)CC2)nc2ccccc21	0.821	-0.43	21.3	-1.17
CCOc1ccc(C)cc1-n1nc2ccccc2n1	-1.42	nt	nt	nt
Cc1noc(C)c1CSc1nnc(-c2ccccc2)n1N	-8.61*	nt	nt	nt
CCOc1cc(NC(=O)CC(C)C)c(OCC)cc1NC(=O)CCn1nnc2ccccc21	-0.101	nt	nt	nt
O=C1c2[nH]nc(-c3ccccc3O)c2C(c2cccc(Cl)c2)N1Cc1ccco1 (stereo unspecified)	-0.775	0.11	6.2	nt
COC(=O)c1cc2c(C)nn(-c3ccccc3)c2s1	-0.104	0.66	0.4	0.42
O=C(Nc1nc2c(s1)CCCC2)C1COc2ccccc2O1 (stereo unspecified)	0.0204	0.39	11.1	-6.87*
CCC1=C(OC(=O)N(CC)CC)N2C(=O)OC(=NCc3ccccc3)[C@]2(C)[C@H]2C1=CC[C@H]1C(=O)N(c3ccccc3)C(=O)[C@H]12	1.85*	nt	nt	nt
O=C1C(c2ccncc2)=C(O)c2ccccc21	-0.802	0.68	-1.7	-2.48*
O=C(c1cc2ccccc2o1)N1CCN=C1SCc1cccnc1	-0.259	1.24	8.0	-1.81*
COC(=O)c1ccc(CSc2nnc(Nc3ccccc3OC)s2)o1	3.47*	0.02	20.0	-0.282
O=c1[nH]c2ccc(Cl)cc2c(-c2ccccc2)c1SC(=S)N1CCOCC1	0.56	nt	nt	nt
c1ccc(-c2ccc(-c3ccccn3)nn2)nc1	nt	0.08	7.2	-8.69*
O=C(N1CCOCC1)N1CCN(c2nc(-c3ccc(F)cc3)cs2)CC1	1.81	-1.22	6.0	-1.98
CCCCN1C=C(C(=O)OC)C(c2ccccc2C(F)(F)F)C(C(=O)OC)=C1	3.07*	nt	nt	nt
OC(CN1CCOCC1)CN(c1ccccc1)c1ccccc1 (stereo unspecified)	-1.06	-0.28	0.4	-1.61
O=S(=O)(Nc1nc2ccccc2s1)c1ccc(Cl)s1	-3.6*	nt	nt	nt
O=C(c1ccccc1F)N1CCN=C1SCc1cccnc1	0.219	2.31	19.6	0.44
CN(c1ccc(Cl)cc1)c1cc(=O)n(C)c2ccccc12	3.07*	1.48	4.9	0.18
CCOc1c2ccc(C(=O)NCc3ccc(C)cc3)cc2nn1CCOC	0.107	nt	nt	nt
O=c1c(Cc2ccccc2O)c(O)nc2n1CCCS2	-0.942	0.13	19.6	-2.33*
CC1CCCCN1CCNC(=O)c1ccc2c(=O)n(CCc3ccccc3)c(=O)[nH]c2c1 (stereo unspecified)	nt	0.93	-6.0	-3.74*
SMILES	DAT uptake mod	WNV NS2B-NS3 inh	AP ELISA ortho	D1 allo mod
CCC1Sc2ccccc2N(CC(=O)NCCC2=CCCCC2)C1=O (stereo unspecified)	1.22	nt	nt	nt
CCCCCCCCS(=O)c1sc2nc(C)cc(C)c2c1N (stereo unspecified)	0.291	nt	nt	nt
O=[N+]([O-])c1nn(-c2ccc3c(c2)OCCO3)n(O)c1=NC1CCCCC1	0.284	nt	nt	nt
COc1cccc(N2CCN(C(=S)NCc3ccco3)CC2)c1	0.279	nt	nt	nt
COc1ccc(-c2coc3cc(OC)cc(OC)c3c2=O)cc1	2.4	nt	nt	nt
O=C(c1nn(Cc2ccccc2)c(=O)c2ccccc12)N1CCN(C/C=C/c2ccccc2)CC1	4.05*	nt	nt	nt
CC1(C)CC(=O)c2cc(OCC(=O)NCCCN3CCN(c4ccc(F)cc4)CC3)ccc2O1	0.15	-0.29	20.3	-4.22*
Cc1ccc(/C(N)=N/OC(=O)N2CCOCC2)cc1	-0.0377	nt	nt	nt

Bioassay records as filed in PubChem.
